For one experiment, the system named is HepG2. In words: Antioxidant activity against t-BHP-induced oxidative stress in human HepG2 cells assessed as inhibition of intracellular ROS accumulation incubated for 24 hrs followed by t-BHP addition for 3 hrs by DCFH-DA staining based flow cytometric analysis. Format: functional, cell-based. The method in brief: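 HepG2 cells (4×10^5/well) exposed to compound (1.25, 2.5 or 5 μM) or DMSO for 24 h, then to 900 μM t-BHP for 3 h. Cells collected, stained with 3 μM DCFH-DA for 30 min at 37 °C in the dark, washed with PBS, and analysed at once by flow cytometry (FITC channel). Values normalised to the corresponding control.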
In general terms: Flow cytometry measures light scatter and fluorescence of single cells or particles in a stream.

Experiment [1] has as its target T1, Nuclear factor erythroid 2-related factor 2 (Homo sapiens) (UniProt Q16236).
T1 sequence (whole entry): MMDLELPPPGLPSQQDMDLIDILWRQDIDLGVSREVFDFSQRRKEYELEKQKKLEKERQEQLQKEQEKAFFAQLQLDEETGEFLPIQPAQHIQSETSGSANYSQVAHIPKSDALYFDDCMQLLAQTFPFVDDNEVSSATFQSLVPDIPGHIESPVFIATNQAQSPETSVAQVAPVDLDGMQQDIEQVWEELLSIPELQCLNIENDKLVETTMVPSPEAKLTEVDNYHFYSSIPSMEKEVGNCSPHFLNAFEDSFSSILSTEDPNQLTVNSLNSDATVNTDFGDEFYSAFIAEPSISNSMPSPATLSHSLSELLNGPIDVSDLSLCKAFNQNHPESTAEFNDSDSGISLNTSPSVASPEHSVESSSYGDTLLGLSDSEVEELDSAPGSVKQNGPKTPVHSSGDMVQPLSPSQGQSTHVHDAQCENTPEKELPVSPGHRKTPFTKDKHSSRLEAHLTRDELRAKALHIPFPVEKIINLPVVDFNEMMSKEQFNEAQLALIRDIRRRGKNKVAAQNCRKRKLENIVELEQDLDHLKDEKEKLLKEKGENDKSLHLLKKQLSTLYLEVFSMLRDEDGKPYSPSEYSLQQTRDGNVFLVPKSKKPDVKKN
The experiment is described as follows: Activation of Nrf2 in human HepG2 cells assessed as cytoprotection against t-BHP-induced oxidative cell death at 5 uM incubated for 24 hrs followed by compound removal with subsequent incubation with 900 uM of t-BHP for 6 hrs in presence of 100 uM iron chelator DFO for 1 hr prior to compound treatment by MTT assay. Format: cell-based. Put shortly: (§1)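 HepG2 cells (5×10^3/well) seeded and grown 24 h in 1640 medium with 10% FBS at 37 °C and 5% CO2. Compound is added for 24 h, then removed, and cells are challenged with 900 μM t-BHP for 6 h at 37 °C. MTT (0.5 mg/mL) is added for 4 h, formazan dissolved in DMSO, and absorbance read at 570 nm. Where used, inhibitors are added 1 h before compound. Mean ± SD of three independent experiments.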
Background: Tetrazolium dyes change colour on reduction, which living cells bring about.

Experiment [2] has as its target T1, Nuclear factor erythroid 2-related factor 2 (Homo sapiens). The experiment is described as follows: Activation of Nrf2 in human HepG2 cells assessed as cytoprotection against t-BHP-induced oxidative cell death at 5 uM incubated for 24 hrs followed by compound removal with subsequent incubation with 900 uM of t-BHP for 6 hrs in presence of 100 nM Nrf2 inhibitor TRG for 1 hr prior to compound treatment by MTT assay. Format: cell-based. The method in brief:
as §1

For experiment [3] the target is unchanged. In words: Activation of Nrf2 in human HepG2 cells assessed as increase in cytosolic Nrf2 expression level after 3 hrs by Western blot analysis. Format: cell-based. Put shortly:
(§2)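 HepG2 cells (2×10^6/well) treated at the indicated concentrations and times. Whole-cell lysates, or nuclear and cytoplasmic fractions, are prepared and quantified by BCA. Samples are run at 40 μg/lane on 12% SDS-PAGE, transferred to nitrocellulose, probed with specific antibodies and HRP secondary (1/5000), and detected by ECL. Where used, LY294002 (15 μM), SP600125 (25 μM) or DTT (400 μM) is added 1 h before compound.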

Experiment [4] concerns the target Kelch-like ECH-associated protein 1 (Homo sapiens) (UniProt Q14145). In words: Induction of keap1-dependent Nrf2 stabilization in human HepG2 cells assessed as upregulation of total Nrf2 expression at 5 uM by Western blot analysis. Format: cell-based. The following applies: TDE = time-dependent effect. Put shortly: as §2
Experiment [5] addresses T2, Keap1/Nrf2 (Homo sapiens) (UniProt Q16236+Q14145). In words: Inhibition of Keap1/Nrf2 interaction in human HepG2 cells assessed as decrease in Keap1 expression level after 3 hrs in presence of DTT for 1 hr prior to compound treatment by Western blot analysis. Format: cell-based. The method in brief:
as §2

Experiment [6] deals with T1, Nuclear factor erythroid 2-related factor 2 (Homo sapiens). The experiment is described as follows: Activation of Nrf2 in human HepG2 cells assessed as cytoprotection against t-BHP-induced oxidative cell death at 5 uM incubated for 24 hrs followed by compound removal with subsequent incubation with 900 uM of t-BHP for 6 hrs in presence of 100 nM copper chelator NEO for 1 hr prior to compound treatment by MTT assay. Format: cell-based. The method in brief:
as §1

The target is the same in experiment [7]. The experiment is described as follows: Activation of Nrf2 in human HepG2 cells assessed as increase in GCLM expression level at 5 uM in presence of 15 uM PI3K/Akt inhibitor LY294002 for 1 hr prior to compound treatment by Western blot analysis. Format: cell-based. Put shortly: as §2
Background: In western blotting, separated proteins are transferred to a membrane and probed.

Experiment [8] shares this target. In words: Activation of Nrf2 in human HepG2 cells assessed as increase in GCLC expression level at 5 uM by Western blot analysis. Format: cell-based. The following applies: TDE = time-dependent effect. Put shortly: as §2
For experiment [9] the target is unchanged. In words: Activation of Nrf2 in human HepG2 cells assessed as cytoprotection against t-BHP-induced oxidative cell death at 5 uM incubated for 24 hrs followed by compound removal with subsequent incubation with 900 uM of t-BHP for 6 hrs in presence of 15 uM PI3K/Akt inhibitor LY294002 for 1 hr prior to compound treatment by MTT assay. Format: cell-based. Put shortly:
as §1

The target is the same in experiment [10]. The experiment is described as follows: Activation of Nrf2 in human HepG2 cells assessed as increase in Nrf2 expression level after 3 hrs by Western blot analysis. Format: cell-based. Put shortly: as §2
Experiment [11] shares this target. The experiment is described as follows: Activation of Nrf2 in human HepG2 cells assessed as cytoprotection against t-BHP-induced oxidative cell death at 5 uM incubated for 24 hrs followed by compound removal with subsequent incubation with 900 uM of t-BHP for 6 hrs in presence of 25 uM JNK inhibitor SP600125 for 1 hr prior to compound treatment by MTT assay. Format: cell-based. Put shortly: as §1

Experiment [12] deals with c-Jun N-terminal kinase, JNK (Homo sapiens) (UniProt P45983+P53779+P45984). The experiment is described as follows: Induction of JNK phosphorylation in human HepG2 cells at 5 uM by Western blot analysis. Format: cell-based. The note with it: TDE = time-dependent effect. Put shortly: as §2
The species entered for the next experiment is Homo sapiens. In words: Induction of ERK phosphorylation in human HepG2 cells at 5 uM after 15 to 120 mins by Western blot analysis. Format: cell-based. The method in brief: as §2
For experiment [13], the target named is T1, Nuclear factor erythroid 2-related factor 2 (Homo sapiens). The experiment is described as follows: Activation of Nrf2 in human HepG2 cells assessed as cytoprotection against t-BHP-induced oxidative cell death at 5 uM incubated for 24 hrs followed by compound removal with subsequent incubation with 900 uM of t-BHP for 6 hrs in presence of 10 uM GCL inhibitor BSO for 1 hr prior to compound treatment by MTT assay. Format: cell-based. The method in brief: as §1

For experiment [14], the target named is T2, Keap1/Nrf2 (Homo sapiens). In words: Inhibition of Keap1/Nrf2 interaction in human HepG2 cells assessed as increase in Nrf2 expression level after 3 hrs in presence of DTT for 1 hr prior to compound treatment by Western blot analysis. Format: cell-based. Put shortly:
as §2

Experiment [15] has as its target T1, Nuclear factor erythroid 2-related factor 2 (Homo sapiens). In words: Activation of Nrf2 in human HepG2 cells assessed as increase in cytosolic Nrf2 expression level at 5 uM after 12 hrs by Western blot analysis. Format: cell-based. Put shortly: as §2

Calls of active or inactive are those of the source. No cut-off for these calls is given here.

T2 sequence (Q14145 whole entry, looked up, one chain of several): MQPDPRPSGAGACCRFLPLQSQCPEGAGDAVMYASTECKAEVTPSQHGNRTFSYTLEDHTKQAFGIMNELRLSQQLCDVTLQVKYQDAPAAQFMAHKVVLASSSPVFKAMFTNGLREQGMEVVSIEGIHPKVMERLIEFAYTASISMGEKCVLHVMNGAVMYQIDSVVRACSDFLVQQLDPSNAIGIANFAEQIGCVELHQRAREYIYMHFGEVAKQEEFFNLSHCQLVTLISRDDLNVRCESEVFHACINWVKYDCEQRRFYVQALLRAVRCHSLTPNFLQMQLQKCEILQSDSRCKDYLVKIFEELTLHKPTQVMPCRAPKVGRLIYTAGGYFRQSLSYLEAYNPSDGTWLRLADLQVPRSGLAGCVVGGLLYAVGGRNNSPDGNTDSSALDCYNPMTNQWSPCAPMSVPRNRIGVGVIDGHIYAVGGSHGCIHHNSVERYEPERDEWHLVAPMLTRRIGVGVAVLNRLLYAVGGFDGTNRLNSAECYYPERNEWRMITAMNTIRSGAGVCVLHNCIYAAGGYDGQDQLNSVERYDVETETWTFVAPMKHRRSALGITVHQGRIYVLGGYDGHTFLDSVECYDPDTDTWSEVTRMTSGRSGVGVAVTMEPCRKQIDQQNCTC
Chain of Kelch-like ECH-associated protein 1 (Homo sapiens) (Q14145 whole entry): as the sequence (Q14145 whole entry, looked up, one chain of several) above

Turning to `CC(C)(C(=O)/C=C/c1ccc(O)c(O)c1)C(=O)/C=C/c1ccc(O)c(O)c1`, the inhibition result with HepG2 is “Dose-dependent effect”. Further, the result in [1], in experiment [2], in [6], in experiment [7], in experiment [9] and in experiment [11] was inactive. The result (in the experiment listed under Homo sapiens; in [13]; in experiment [15]) was inactive. Also, the Activity result in experiment [3] was “Dose-dependent effect”; in experiment [4] it was “Tde”; in experiment [8], “Tde”; in [12], “Tde”. In addition, the inhibition entry in experiment [5] and in [14] was “inactive” in each case. In addition, the outcome in experiment [10] was Active.
